Assays:
Escherichia coli [1] = assay: Antibacterial activity against Escherichia coli O157:H7 CICC 21530 assessed as bacterial growth inhibition incubated for 18 to 24 hrs by microtiter broth dilution method; format: functional; conditions: time 18-24 hrs
How it was run: (§1)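 Log-phase bacteria grown at 37 °C in MHB, diluted to 10^5 CFU/mL, mixed 1:1 with serial peptide dilutions (peptide diluted in 0.01% acetic acid, 0.2% BSA); 37 °C for 18-24 h. MIC read by OD492 as lowest concentration giving no growth; mean of 3-5 independent experiments.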

Escherichia coli [2] = assay: Antibacterial activity against Escherichia coli ATCC 25922 assessed as bacterial growth inhibition incubated for 18 to 24 hrs by microtiter broth dilution method; format: functional; conditions: time 18-24 hrs
How it was run: (§2)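 Log-phase cells (grown overnight at 37 °C, subcultured in MHB) diluted to 10^5 CFU/mL in MHB and mixed 1:1 with serial peptide dilutions prepared in 0.01% acetic acid/0.2% BSA. Incubated 37 °C for 18-24 h. MIC is the lowest concentration giving no growth by OD492. Reported as the average of 3-5 independent experiments.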

Escherichia coli [3] = assay: Antibacterial activity against Escherichia coli ATCC 35150 assessed as bacterial growth inhibition incubated for 18 to 24 hrs by microtiter broth dilution method; format: functional; conditions: time 18-24 hrs; how it was run: as §2
Salmonella paratyphi [4] = assay: Antibacterial activity against Salmonella paratyphi A CICC 20501 assessed as bacterial growth inhibition incubated for 18 to 24 hrs by microtiter broth dilution method; format: functional, Salmonella enterica subsp. enterica serovar Paratyphi A; conditions: Salmonella enterica, time 18-24 hrs; how it was run: as §1
[5] = system: Salmonella enterica subsp. enterica serovar Paratyphi B; assay: Antibacterial activity against Salmonella paratyphi B CICC 21495 assessed as bacterial growth inhibition incubated for 18 to 24 hrs by microtiter broth dilution method; format: functional; conditions: time 18-24 hrs; how it was run: as §1
Salmonella paratyphi [6] = assay: Antibacterial activity against Salmonella paratyphi C CICC 21512 assessed as bacterial growth inhibition incubated for 18 to 24 hrs by microtiter broth dilution method; format: functional; conditions: Salmonella enterica, time 18-24 hrs; how it was run: as §1
Shigella flexneri = assay: Antibacterial activity against Shigella flexneri CMCC 51571 assessed as bacterial growth inhibition incubated for 18 to 24 hrs by microtiter broth dilution method; format: functional; conditions: time 18-24 hrs; how it was run: as §2
Salmonella enterica = assay: Antibacterial activity against Salmonella choleraesuis ATCC 13312 assessed as bacterial growth inhibition incubated for 18 to 24 hrs by broth dilution method; format: functional; conditions: time 18-24 hrs; how it was run: as §1
Salmonella typhimurium = assay: Antibacterial activity against Salmonella typhimurium CMCC 51005 assessed as bacterial growth inhibition incubated for 18 to 24 hrs by microtiter broth dilution method; format: functional, Salmonella enterica subsp. enterica serovar Typhimurium; conditions: Salmonella enterica, time 18-24 hrs; how it was run: as §2
Salmonella enteritidis = assay: Antibacterial activity against Salmonella enteritidis CICC 21527 assessed as bacterial growth inhibition incubated for 18 to 24 hrs by microtiter broth dilution method; format: functional, Salmonella enterica subsp. enterica serovar Enteritidis; conditions: Salmonella enterica, time 18-24 hrs; how it was run: as §2
Vibrio parahaemolyticus = assay: Antibacterial activity against Vibrio parahaemolyticus CICC 21617 assessed as bacterial growth inhibition incubated for 18 to 24 hrs by broth dilution method; format: functional; conditions: time 18-24 hrs; how it was run: as §2
Staphylococcus aureus [7] = assay: Antibacterial activity against Staphylococcus aureus GIM 1.160 assessed as bacterial growth inhibition incubated for 18 to 24 hrs by microtiter broth dilution method; format: functional; conditions: time 18-24 hrs; how it was run: as §2
Bacillus cereus = assay: Antibacterial activity against Bacillus cereus CMCC 63301 assessed as bacterial growth inhibition incubated for 18 to 24 hrs by microtiter broth dilution method; format: functional; conditions: time 18-24 hrs; how it was run: as §2
Micrococcus luteus = assay: Antibacterial activity against Micrococcus luteus CMCC 28001 assessed as bacterial growth inhibition incubated for 18 to 24 hrs by microtiter broth dilution method; format: functional; conditions: time 18-24 hrs; how it was run: as §2
Bacillus pumilus = assay: Antibacterial activity against Bacillus pumilus CMCC 63202 assessed as bacterial growth inhibition incubated for 18 to 24 hrs by microtiter broth dilution method; format: functional; conditions: time 18-24 hrs; how it was run: as §2
Pseudomonas fluorescens = assay: Antibacterial activity against Pseudomonas fluorescens CICC 21620 assessed as bacterial growth inhibition incubated for 18 to 24 hrs by microtiter broth dilution method; format: functional; conditions: time 18-24 hrs; how it was run: as §2
Staphylococcus aureus [8] = assay: Antibacterial activity against methicillin resistant Staphylococcus aureus ATCC 43300 assessed as bacterial growth inhibition incubated for 18 to 24 hrs by microtiter broth dilution method; format: functional; conditions: time 18-24 hrs; how it was run: as §1
Candida albicans = assay: Antifungal activity against Candida albicans ATCC 10231 assessed as fungal growth inhibition incubated for 18 to 24 hrs by microtiter broth dilution method; format: functional; conditions: time 18-24 hrs; how it was run: as §2
Erythrocyte = assay: Hemolytic activity against human red blood cells assessed as concentration required to cause 10% hemoglobin release measured after 1 hr by microplate reader analysis; format: ADME, cell-based
How it was run: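 Fresh heparinized human RBCs washed three times in 10 mM PBS pH 7.4 and resuspended to about 1% (v/v) (5.4 × 10^8 cells/mL). Mixed 1:1 with peptide in PBS for 1 h at 37 °C, then centrifuged. Supernatant hemoglobin read at A540. PBS set as 0% and 0.1% Triton X-100 as 100% hemolysis. MHC is the concentration causing 10% hemolysis.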

Staphylococcus aureus [9] = assay: Antibacterial activity against Staphylococcus aureus ATCC 29213 assessed as bacterial growth inhibition incubated for 18 to 24 hrs by microtiter broth dilution method; format: functional; conditions: time 18-24 hrs; how it was run: as §2
Listeria monocytogenes [10] = assay: Antibacterial activity against Listeria monocytogenes CICC 21662 assessed as bacterial growth inhibition incubated for 18 to 24 hrs by microtiter broth dilution method; format: functional; conditions: time 18-24 hrs; how it was run: as §2
Listeria monocytogenes [11] = assay: Antibacterial activity against Listeria monocytogenes CICC 21633 assessed as bacterial growth inhibition incubated for 18 to 24 hrs by microtiter broth dilution method; format: functional; conditions: time 18-24 hrs; how it was run: as §2

CN[C@H](CC(C)C)C(=O)N[C@H]1C(=O)N[C@@H](CC(N)=O)C(=O)N[C@H]2C(=O)N[C@H]3C(=O)N[C@H](C(=O)N[C@H](C(=O)O)c4cc(O)cc(O)c4-c4cc3ccc4O)[C@H](O)c3ccc(c(Cl)c3)Oc3cc2cc(c3O[C@@H]2O[C@H](CO)[C@@H](O)[C@H](O)[C@H]2O[C@H]2C[C@](C)(N)[C@H](O)[C@H](C)O2)Oc2ccc(cc2Cl)[C@H]1O [VANCOMYCIN]
88.3 µM: MIC (Escherichia coli [2]) | MIC [5] | MIC (Salmonella paratyphi [6]) | MIC (Shigella flexneri) | MIC (Vibrio parahaemolyticus)
0.35 µM: MIC (Bacillus pumilus) | MIC (Pseudomonas fluorescens)
0.69 µM: MIC (Micrococcus luteus)
44.2 µM: MIC (Salmonella enteritidis)
0.17 µM: MIC (Bacillus cereus)
> 88.3 µM: MIC (Escherichia coli [1]) | MIC (Escherichia coli [3]) | MIC (Salmonella paratyphi [4]) | MIC (Salmonella enterica) | MIC (Salmonella typhimurium) | MIC (Candida albicans)
1.38 µM: MIC (Staphylococcus aureus [7]) | MIC (Staphylococcus aureus [8])
> 88.32 µM: MHC10 (Erythrocyte)

C[C@@H]1[C@H](O)[C@@H](C)/C=C/C=C/C=C/C=C/C=C/C=C/C=C/[C@H](O[C@@H]2O[C@H](C)[C@@H](O)[C@H](N)[C@@H]2O)C[C@@H]2O[C@](O)(C[C@@H](O)C[C@@H](O)[C@H](O)CC[C@@H](O)C[C@@H](O)CC(=O)O[C@H]1C)C[C@H](O)[C@H]2C(=O)O [AMPHOTERICIN B]
0.54 µM: MHC10 (Erythrocyte)
> 139 µM: MIC (Escherichia coli [1]) | MIC (Escherichia coli [2]) | MIC (Escherichia coli [3]) | MIC (Salmonella paratyphi [4]) | MIC [5] | MIC (Salmonella paratyphi [6]) | MIC (Shigella flexneri) | MIC (Salmonella enterica) | MIC (Salmonella typhimurium) | MIC (Salmonella enteritidis) | MIC (Vibrio parahaemolyticus) | MIC (Staphylococcus aureus [9]) | MIC (Staphylococcus aureus [7]) | MIC (Listeria monocytogenes [10]) | MIC (Listeria monocytogenes [11]) | MIC (Bacillus cereus) | MIC (Micrococcus luteus) | MIC (Bacillus pumilus) | MIC (Pseudomonas fluorescens) | MIC (Staphylococcus aureus [8])
4.33 µM: MIC (Candida albicans)

From ChEMBL document CHEMBL4765236, “Insights into the Antimicrobial Activity and Cytotoxicity of Engineered α-Helical Peptide Amphiphiles” (J Med Chem, 2016)
